Results on eleven compounds are retold here after ChEMBL document CHEMBL1153913, “5-Arylidene-2-phenylimino-4-thiazolidinones as PTP1B and LMW-PTP inhibitors” (Bioorg Med Chem, 2009).

For assay [1], the target named is T1, Low molecular weight phosphotyrosine protein phosphatase (Saccharomyces cerevisiae S288c, UniProt P40347).
T1 sequence (P40347 whole entry): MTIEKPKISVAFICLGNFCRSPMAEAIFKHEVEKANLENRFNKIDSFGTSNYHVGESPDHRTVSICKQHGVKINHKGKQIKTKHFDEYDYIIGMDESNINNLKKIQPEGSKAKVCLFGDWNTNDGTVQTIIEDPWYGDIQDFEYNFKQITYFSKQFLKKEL
Put plainly: Inhibition of Saccharomyces cerevisiae Ltp1. In a few lines: (§1)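 p-Nitrophenylphosphate hydrolysis at 37 °C in pH 7.0 buffer with 0.075 M β,β-dimethylglutarate, 1 mM EDTA and 5 mM DTT. The enzyme was added to start the reaction, which was stopped with 1 M KOH. Released p-nitrophenolate was read at 400 nm. Initial rates were measured in triplicate with substrate fixed at each PTP's Km. IC50 was fitted from Vi/V0 = IC50/(IC50+[I]).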

Assay [2] deals with T2, Tyrosine-protein phosphatase non-receptor type 1 (Homo sapiens, UniProt P18031).
T2 sequence (P18031 whole entry): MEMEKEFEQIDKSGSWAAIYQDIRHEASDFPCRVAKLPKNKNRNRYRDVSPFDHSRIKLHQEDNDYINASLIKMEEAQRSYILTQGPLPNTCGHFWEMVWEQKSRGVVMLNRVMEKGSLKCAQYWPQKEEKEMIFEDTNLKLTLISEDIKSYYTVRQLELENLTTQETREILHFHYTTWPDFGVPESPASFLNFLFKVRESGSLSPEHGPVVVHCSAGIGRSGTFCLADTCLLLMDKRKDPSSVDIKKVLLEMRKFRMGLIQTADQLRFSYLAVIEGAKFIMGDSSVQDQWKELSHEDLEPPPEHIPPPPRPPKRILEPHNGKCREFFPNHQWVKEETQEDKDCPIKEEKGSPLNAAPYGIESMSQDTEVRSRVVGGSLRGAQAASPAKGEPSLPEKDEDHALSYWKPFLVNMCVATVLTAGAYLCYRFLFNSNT
Briefly: Inhibition of GST-tagged human PTP1B. Summed up:
as §1

Assay [3] deals with T3, Low molecular weight phosphotyrosine protein phosphatase (Homo sapiens, UniProt P24666).
T3 sequence (P24666 whole entry): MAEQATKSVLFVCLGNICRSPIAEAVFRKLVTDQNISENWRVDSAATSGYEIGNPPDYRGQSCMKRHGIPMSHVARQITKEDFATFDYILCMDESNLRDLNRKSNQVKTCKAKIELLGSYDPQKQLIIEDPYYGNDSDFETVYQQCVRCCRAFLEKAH
Briefly: Inhibition of GST-tagged human LMW PTP1B IF1 isoform. Summed up:
as §1

Assay [4] has as its target Low molecular weight PTP, IF2 isoform (Homo sapiens). Put plainly: Inhibition of GST-tagged human LMW PTP1B IF2 isoform.

As to `O=C(O)c1ccc(CN2C(=O)/C(=C/c3ccc(Oc4ccccc4)cc3)S/C2=N\c2ccccc2)cc1`, the IC50 – broadly, the concentration at which inhibition is half-maximal – in assay [1] turned out to be 6.3 µM; in assay [2], 1.1 µM.

With `O=C(O)c1ccc(CN2C(=O)/C(=C/c3ccc(O)cc3)S/C2=N\c2ccccc2)cc1`, the IC50 in assay [1] is 195 µM; in assay [2] it was 30.1 µM; in assay [3], 47.7 µM; in assay [4] it was 270 µM.

Turning to `O=C(O)c1ccc(CN2C(=O)/C(=C/c3cccc(Oc4ccccc4)c3)S/C2=N\c2ccccc2)cc1`, the IC50 in assay [1] turned out to be 11.1 µM; in assay [2], 1.9 µM.

For the compound `O=C(O)c1ccc(CN2C(=O)/C(=C/c3cccc(OCc4ccccc4)c3)S/C2=N\c2ccccc2)cc1`, the IC50 in assay [1] came out at 12.9 µM; in assay [2], 3.8 µM.

Take `O=C(O)c1ccc(CN2C(=O)/C(=C/c3ccc(OCc4ccccc4)cc3)S/C2=N\c2ccccc2)cc1`: the IC50 in assay [1] turned out to be 15.9 µM; in assay [2], 1.1 µM.

On to `O=C(O)c1ccc(CN2C(=O)/C(=C/c3cccc4ccccc34)S/C2=N\c2ccccc2)cc1`, for which the IC50 in assay [1] was above 500 µM; in assay [2] it was 14 µM.

With `O=C(O)c1ccc(CN2C(=O)/C(=C/c3ccc(O)c(C(=O)O)c3)S/C2=N\c2ccccc2)cc1`, the IC50 in assay [1] stood at 345 µM; in assay [2], 19.5 µM.

As to `COc1ccc(/C=C2\S/C(=N\c3ccccc3)N(Cc3ccc(C(=O)O)cc3)C2=O)cc1O`, the IC50 in assay [1] is above 250 µM; in assay [2], 32.1 µM.

`O=C(O)c1ccc(CN2C(=O)/C(=C/c3cccc(O)c3)S/C2=N\c2ccccc2)cc1`: the IC50 in assay [1] was above 250 µM; in assay [2], 35.4 µM; in assay [3], 62.5 µM; in assay [4], above 250 µM.

`O=C(O)c1ccc(CN2C(=O)/C(=C/c3ccc4ccccc4c3)S/C2=N\c2ccccc2)cc1`: the IC50 was 27.6 µM in assay [1], 1.9 µM in assay [2], 3.7 µM in assay [3] and 13.8 µM in assay [4].

With `COc1cc(/C=C2\S/C(=N\c3ccccc3)N(Cc3ccc(C(=O)O)cc3)C2=O)ccc1O`, the values for the IC50 in assay [1] and in assay [2] were above 250 µM and 33.7 µM, respectively.
